Usually MIC stands for the smallest concentration in the dilution series that meets the test's criterion for growth inhibition. Lower therefore signals greater potency. Usually ED50 stands for the dose at which the effect has come halfway, by size or by number of responders. Low readings indicate an effect at a small dose, high ones a need for a large dose.

Type in all cases: functional
For one experiment, the system named is Aspergillus fumigatus. As to the kind of experiment: In vitro minimum inhibitory concentration (MIC) against Aspergillus fumigatus. The gist of the method: (§1)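 Tested against Candida albicans, Cryptococcus neoformans and Aspergillus fumigatus, with PSB as positive control. MIC is taken as the lowest drug concentration giving 90–100% inhibition of visible growth relative to drug-free controls.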

The subject of experiment [1] is Candida albicans. The experiment in a line: In vitro minimum inhibitory concentration (MIC) against Candida albicans. A digest of the protocol: as §1
In a further experiment the test system is Cryptococcus neoformans. As to the kind of experiment: In vitro minimum inhibitory concentration (MIC) against Cryptococcus neoformans. The gist of the method:
as §1

For experiment [2], the system named is Candida albicans. The experiment in a line: In vivo efficacy against murine Candidiasis dosed four times by intraperitoneal administration post-infection using Reed and Muench method. The note with it: ip. A digest of the protocol:
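Systemic candidiasis in mice, with PSB and amphotericin B as positive controls. Analogues were given at 20, 10 and 5 mg/kg, four doses at 0, 4, 24 and 48 post-infection. ED50 is the dose giving 50% survival relative to untreated infected animals, calculated by the Reed and Muench method.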

Values after ≈ are worked out from the molar mass of the structure shown. Positions of bridges follow the written chain, without caps; N, C: chain ends. Non-standard residues stand in square brackets, D forms with d. Residues, ends and D or L forms follow the SMILES beside them. Groups on a side chain read outwards from the residue. *: point of attachment. Tetradecanoyl(3R-OH) = CCCCCCCCCCC[C@@H](O)CC(=O)*; Asp(3S-OH) = N[C@H](C(=O)O)[C@H](O)C(=O)O; Thr(4-Cl) = N[C@H](C(=O)O)[C@H](O)CCl; aThr = C[C@H](O)[C@H](N)C(=O)O; dDab = NCC[C@@H](N)C(=O)O; Dab = NCC[C@H](N)C(=O)O; Dhb = C/C=C(\N)C(=O)O

As to `C/C=C1\NC(=O)[C@H]([C@H](C)O)NC(=O)[C@H](CCN)NC(=O)[C@H](CCCCN)NC(=O)[C@H](CC(=O)N(C)C)NC(=O)[C@@H](CCN)NC(=O)[C@@H](NC(=O)C[C@H](O)CCCCCCCCCCC)COC(=O)[C@H]([C@H](O)CCl)NC(=O)[C@H]([C@H](O)C(=O)O)NC1=O`, the MIC against Aspergillus fumigatus was 10 mg/L (≈ 8.1 µM); in the experiment with Candida albicans [1], 10 mg/L (≈ 8.1 µM); against Cryptococcus neoformans, less than 0.01 mg/L. This compound also displayed a 50% effective dose (ED50) in the experiment on Candida albicans [2] of less than 4.5 mg/kg.
`C/C=C1\NC(=O)[C@H]([C@H](C)O)NC(=O)[C@H](CCN)NC(=O)[C@H](CCCCN)NC(=O)[C@H](CC(=O)NCCCCCCN(C)C)NC(=O)[C@@H](CCN)NC(=O)[C@@H](NC(=O)C[C@H](O)CCCCCCCCCCC)COC(=O)[C@H]([C@H](O)CCl)NC(=O)[C@H]([C@H](O)C(=O)O)NC1=O`: the figures for the minimal inhibitory concentration (MIC) against Aspergillus fumigatus, in the experiment on Candida albicans [1] and against Cryptococcus neoformans were 20 mg/L (≈ 15 µM), 5 mg/L (≈ 3.75 µM) and less than 0.01 mg/L, respectively. The same compound gave a median effective dose (ED50) in the experiment on Candida albicans [2] of less than 5 mg/kg.
On to `C/C=C1\NC(=O)[C@H]([C@H](C)O)NC(=O)[C@H](CCN)NC(=O)[C@H](CCCCN)NC(=O)[C@H](CC(=O)NCCCCN(C)C)NC(=O)[C@@H](CCN)NC(=O)[C@@H](NC(=O)C[C@H](O)CCCCCCCCCCC)COC(=O)[C@H]([C@H](O)CCl)NC(=O)[C@H]([C@H](O)C(=O)O)NC1=O`, for which the MIC was 5 mg/L (≈ 3.83 µM) against Aspergillus fumigatus, 20 mg/L (≈ 15.3 µM) in the experiment on Candida albicans [1] and less than 0.01 mg/L with Cryptococcus neoformans. The compound further displayed an ED50 in the experiment on Candida albicans [2] of less than 5 mg/kg.
For `C/C=C1\NC(=O)[C@H]([C@H](C)O)NC(=O)[C@H](CCN)NC(=O)[C@H](CCCCN)NC(=O)[C@H](CC(=O)NCCCCCCCN(C)C)NC(=O)[C@@H](CCN)NC(=O)[C@@H](NC(=O)C[C@H](O)CCCCCCCCCCC)COC(=O)[C@H]([C@H](O)CCl)NC(=O)[C@H]([C@H](O)C(=O)O)NC1=O` the same measures were more than 20 mg/L, 10 mg/L (≈ 7.42 µM), less than 0.01 mg/L and less than 4 mg/kg.
For `C/C=C1\NC(=O)[C@H]([C@H](C)O)NC(=O)[C@H](CCN)NC(=O)[C@H](CCCCN)NC(=O)[C@H](CC(=O)N(C)CCN(C)C)NC(=O)[C@@H](CCN)NC(=O)[C@@H](NC(=O)C[C@H](O)CCCCCCCCCCC)COC(=O)[C@H]([C@H](O)CCl)NC(=O)[C@H]([C@H](O)C(=O)O)NC1=O` the same measures were 20 mg/L (≈ 15.5 µM), 5 mg/L (≈ 3.87 µM), less than 0.01 mg/L and 4 mg/kg.
For `C/C=C1\NC(=O)[C@H]([C@H](C)O)NC(=O)[C@H](CCN)NC(=O)[C@H](CCCCN)NC(=O)[C@H](CC(=O)NCCCN(C)C)NC(=O)[C@@H](CCN)NC(=O)[C@@H](NC(=O)C[C@H](O)CCCCCCCCCCC)COC(=O)[C@H]([C@H](O)CCl)NC(=O)[C@H]([C@H](O)C(=O)O)NC1=O` the same measures were 10 mg/L (≈ 7.74 µM), 10 mg/L (≈ 7.74 µM), less than 0.01 mg/L and less than 5 mg/kg.
For the compound `C/C=C1\NC(=O)[C@H]([C@H](C)O)NC(=O)[C@H](CCN)NC(=O)[C@H](CCCCN)NC(=O)[C@H](CC(=O)NCCCCCC)NC(=O)[C@@H](CCN)NC(=O)[C@@H](NC(=O)C[C@H](O)CCCCCCCCCCC)COC(=O)[C@H]([C@H](O)CCl)NC(=O)[C@H]([C@H](O)C(=O)O)NC1=O`, the minimum inhibitory concentration (MIC) against Aspergillus fumigatus is more than 20 mg/L; against Candida albicans [1] it was 5 mg/L (≈ 3.87 µM); against Cryptococcus neoformans, 0.156 mg/L (≈ 0.121 µM). The ED50 in the experiment with Candida albicans [2] is more than 12 mg/kg.
For `C/C=C1\NC(=O)[C@H]([C@H](C)O)NC(=O)[C@H](CCN)NC(=O)[C@H](CCCCN)NC(=O)[C@H](CC(=O)NCC(=O)OC)NC(=O)[C@@H](CCN)NC(=O)[C@@H](NC(=O)C[C@H](O)CCCCCCCCCCC)COC(=O)[C@H]([C@H](O)CCl)NC(=O)[C@H]([C@H](O)C(=O)O)NC1=O` ({Tetradecanoyl(3R-OH)}-S[dDab]D([Gly-OMe])K[Dab][aThr][Dhb][Asp(3S-OH)][Thr(4-Cl)]; ester 1-C) the same measures were 20 mg/L (≈ 15.6 µM), 1 mg/L (≈ 0.782 µM), 0.01 mg/L (≈ 0.00782 µM) and less than 5 mg/kg.
For `C/C=C1\NC(=O)[C@H]([C@@H](C)O)NC(=O)[C@H](CCN)NC(=O)[C@H](CCCCN)NC(=O)[C@H](CC(=O)N[C@@H](Cc2c[nH]cn2)C(=O)OC)NC(=O)[C@@H](CCN)NC(=O)[C@@H](NC(=O)C[C@H](O)CCCCCCCCCCC)COC(=O)[C@H]([C@H](O)CCl)NC(=O)[C@H]([C@H](O)C(=O)O)NC1=O` the same measures were 20 mg/L (≈ 14.7 µM), 0.312 mg/L (≈ 0.23 µM), less than 0.01 mg/L and less than 5 mg/kg.
For `C/C=C1\NC(=O)[C@H]([C@H](C)O)NC(=O)[C@H](CCN)NC(=O)[C@H](CCCCN)NC(=O)[C@H](CC(=O)NC)NC(=O)[C@@H](CCN)NC(=O)[C@@H](NC(=O)C[C@H](O)CCCCCCCCCCC)COC(=O)[C@H]([C@H](O)CCl)NC(=O)[C@H]([C@H](O)C(=O)O)NC1=O` the same measures were more than 20 mg/L, 5 mg/L (≈ 4.1 µM), 0.312 mg/L (≈ 0.256 µM) and 7.4 mg/kg.
For the compound `C/C=C1\NC(=O)[C@H]([C@H](C)O)NC(=O)[C@H](CCN)NC(=O)[C@H](CCCCN)NC(=O)[C@H](CC(=O)NCCCCCCCCC)NC(=O)[C@@H](CCN)NC(=O)[C@@H](NC(=O)C[C@H](O)CCCCCCCCCCC)COC(=O)[C@H]([C@H](O)CCl)NC(=O)[C@H]([C@H](O)C(=O)O)NC1=O`, the minimum inhibitory concentration (MIC) in the experiment on Aspergillus fumigatus was more than 20 mg/L; against Candida albicans [1] it was 20 mg/L (≈ 15 µM); with Cryptococcus neoformans, 5 mg/L (≈ 3.75 µM). Moreover, in the experiment with Candida albicans [2], the ED50 is more than 20 mg/kg.
For `C/C=C1\NC(=O)[C@H]([C@H](C)O)NC(=O)[C@H](CCN)NC(=O)[C@H](CCCCN)NC(=O)[C@H](CC(=O)NCCC(C)C)NC(=O)[C@@H](CCN)NC(=O)[C@@H](NC(=O)C[C@H](O)CCCCCCCCCCC)COC(=O)[C@H]([C@H](O)CCl)NC(=O)[C@H]([C@H](O)C(=O)O)NC1=O` the same measures were more than 20 mg/L, 0.312 mg/L (≈ 0.244 µM), less than 0.01 mg/L and 10.9 mg/kg.
For `C/C=C1\NC(=O)[C@H]([C@H](C)O)NC(=O)[C@H](CCN)NC(=O)[C@H](CCCCN)NC(=O)[C@H](CC(=O)NCCCCCCCC)NC(=O)[C@@H](CCN)NC(=O)[C@@H](NC(=O)C[C@H](O)CCCCCCCCCCC)COC(=O)[C@H]([C@H](O)CCl)NC(=O)[C@H]([C@H](O)C(=O)O)NC1=O` the same measures were more than 20 mg/L, 20 mg/L (≈ 15.2 µM), 0.625 mg/L (≈ 0.474 µM) and more than 20 mg/kg.
For `C/C=C1\NC(=O)[C@H]([C@H](C)O)NC(=O)[C@H](CCN)NC(=O)[C@H](CCCCN)NC(=O)[C@H](CC(=O)NCCCCC)NC(=O)[C@@H](CCN)NC(=O)[C@@H](NC(=O)C[C@H](O)CCCCCCCCCCC)COC(=O)[C@H]([C@H](O)CCl)NC(=O)[C@H]([C@H](O)C(=O)O)NC1=O` the same measures were more than 20 mg/L, 0.312 mg/L (≈ 0.244 µM), less than 0.01 mg/L and 8.5 mg/kg.
Regarding `C/C=C1\NC(=O)[C@H]([C@H](C)O)NC(=O)[C@H](CCN)NC(=O)[C@H](CCCCN)NC(=O)[C@H](CC(=O)NCC)NC(=O)[C@@H](CCN)NC(=O)[C@@H](NC(=O)C[C@H](O)CCCCCCCCCCC)COC(=O)[C@H]([C@H](O)CCl)NC(=O)[C@H]([C@H](O)C(=O)O)NC1=O`, the minimum inhibitory concentration (MIC) with Aspergillus fumigatus worked out at 20 mg/L (≈ 16.2 µM); against Candida albicans [1], 0.625 mg/L (≈ 0.506 µM); with Cryptococcus neoformans it was 0.156 mg/L (≈ 0.126 µM).

Source of the values: ChEMBL document CHEMBL1134010, “Syntheses and antifungal activities of novel 3-amido bearing pseudomycin analogues” (Bioorg Med Chem Lett, 2001).
